According to ChEMBL document CHEMBL1629608, “Variations in amino acid composition of antisense peptide-phosphorodiamidate morpholino oligomer affect potency against Escherichia coli in vitro and in vivo” (Antimicrob Agents Chemother, 2009):
Values after ≈ are worked out from the molar mass of the structure shown. Active and inactive are the calls of the source. The rule behind the calls is not given here.

Key:
[1] = test system: Escherichia coli; test: Antibacterial activity against Escherichia coli K-12 W3110 infected in mouse assessed as reduction of bacterial level in blood at 300 ug, ip administered 15 mins and 12 hrs postinfection measured after 2 hrs post dose relative to control; assay type: functional, K-12 substr. W3110
In short: (§1)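 Mice in groups of 3–7 were infected intraperitoneally with E. coli W3110 from an LB culture. They were dosed ip with 10–300 μg per dose at 15 min and 12 h postinfection. Controls were water or scrambled-sequence PPMO. Blood was taken at 2, 6, 12, 24 and 48 h, diluted and plated on LB for CFU/ml. Log CFU was compared by one-way ANOVA with Tukey-Kramer; mean ± SD.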

[2] = Therapeutic index, ratio of LD50 for Escherichia coli K-12 W3110 infected mouse to ED50 for Escherichia coli K-12 W3110; settings: read-out: Ratio LD50/ED50
[3] = test system: Escherichia coli; test: Antibacterial activity against Escherichia coli K-12 W3110 infected in mouse assessed as reduction of bacterial level in blood at 300 ug, ip administered 15 mins and 12 hrs postinfection measured after 6 hrs post dose relative to control; assay type: functional, K-12 substr. W3110; in short: as §1
[4] = test system: Escherichia coli; test: Antibacterial activity against Escherichia coli K-12 W3110 infected in mouse assessed as reduction of bacterial level in blood at 10 to 30 ug, ip administered 15 mins and 12 hrs postinfection measured after 2 hrs post dose relative to control; assay type: functional, organism-based; settings: K-12 substr. W3110; in short: as §1
[5] = test system: Escherichia coli; test: Antibacterial activity against Escherichia coli K-12 W3110 by microdilution method; assay type: functional; settings: K-12 substr. W3110
[6] = test system: Mus musculus; test: Toxicity in Escherichia coli K-12 W3110 infected mouse at 15 mg/kg, ip; assay type: organism-based; parameters: dose 15 mg/kg, route intraperitoneal; settings: in vivo
In short: (§2)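 Mice in groups of 3–7 were infected intraperitoneally with E. coli W3110 from an LB culture. They were treated ip at 15 min and 12 h postinfection with 10, 30, 100 or 300 μg per dose; 300 μg is noted as ~15 mg/kg. Controls were water or scrambled-sequence PPMO. Survival was followed to 48 h and analysed by the Kaplan-Meier method.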

[7] = test system: Escherichia coli; test: Antibacterial activity against Escherichia coli K-12 W3110 infected in mouse assessed as reduction of bacterial level in blood at 300 ug, ip administered 15 mins and 12 hrs postinfection measured after 12 hrs post dose relative to control; assay type: functional, K-12 substr. W3110; in short: as §1
[8] = Toxicity in Escherichia coli K-12 W3110 infected ip dosed mouse; assay type: organism-based; settings: in vivo
In short: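 E. coli K-12 W3110 was grown in LB broth for the inoculum and injected intraperitoneally into groups of 3–7 mice. Conjugates were given ip at 15 min and 12 h postinfection (10–300 μg per dose), with water or scrambled-sequence conjugate as controls. Blood drawn at 2, 6, 12, 24 and 48 h was diluted and plated on LB for CFU counts. Survival was followed by Kaplan-Meier, and log CFU was compared by ANOVA with Tukey-Kramer.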

[9] = test system: Escherichia coli; test: Antibacterial activity against Escherichia coli K-12 W3110 infected in mouse assessed as reduction of bacterial level in blood at 100 ug, ip administered 15 mins and 12 hrs postinfection measured after 2 hrs post dose relative to control; assay type: functional, organism-based; settings: K-12 substr. W3110; in short: as §1
[10] = test system: Escherichia coli; test: Antibacterial activity against Escherichia coli K-12 W3110 infected in ip dosed mouse assessed as reduction of bacterial level in blood administered 15 mins and 12 hrs postinfection; assay type: functional; settings: K-12 substr. W3110, Blood; in short: as §1
[11] = test system: Escherichia coli; test: Antibacterial activity against Escherichia coli K-12 W3110 infected in mouse assessed as reduction of bacterial level in blood at 30 ug, ip administered 15 mins and 12 hrs postinfection measured after 2 hrs post dose relative to control; assay type: functional, K-12 substr. W3110; parameters: scale not given: the % may be the effect or the level left; in short: as §1
[12] = test system: Escherichia coli; test: Antibacterial activity against Escherichia coli K-12 W3110 infected in mouse assessed as increase of mouse survival at 30 to 300 ug, ip administered 15 mins and 12 hrs postinfection; assay type: functional, organism-based; settings: K-12 substr. W3110; in short: as §2
[13] = test system: Escherichia coli; test: Antibacterial activity against Escherichia coli K-12 W3110 infected in mouse assessed as increase of mouse survival at 10 ug, ip administered 15 mins and 12 hrs postinfection; assay type: functional, organism-based; settings: K-12 substr. W3110, filed as antagonist; in short: as §2
[14] = test system: Escherichia coli; test: Antibacterial activity against Escherichia coli K-12 W3110 infected in mouse assessed as reduction of bacterial level in blood at 100 ug, ip administered 15 mins and 12 hrs postinfection measured after 12 hrs post dose relative to control; assay type: functional, K-12 substr. W3110; in short: as §1

Compound	log10cfu [1]	selectivity ratio [2]	log10cfu [3]	Activity [4]	MIC [5] [µM]	Activity [6]	log10cfu [7]	LD50 [8] [mg/kg]	Activity [9]	ED50 [10] [mg/kg]	Activity [11] [%]	Activity [12]	Activity [13]	log10cfu [14]
Cc1cn([C@H]2CN(P(=O)(OC[C@@H]3CN(P(=O)(OC[C@@H]4CN(P(=O)(OC[C@@H]5CN(P(=O)(OC[C@@H]6CN(P(=O)(OC[C@@H]7CN(P(=O)(OC[C@@H]8CN(P(=O)(OC[C@@H]9CN(P(=O)(OC[C@@H]%10CNC[C@H](n%11cnc%12c(=O)[nH]c(N)nc%12%11)O%10)N(C)C)C[C@H](n%10cc(C)c(=O)[nH]c%10=O)O9)N(C)C)C[C@H](n9cnc%10c(=O)[nH]c(N)nc%109)O8)N(C)C)C[C@H](n8cnc9c(N)ncnc98)O7)N(C)C)C[C@H](n7cc(C)c(=O)[nH]c7=O)O6)N(C)C)C[C@H](n6cnc7c(N)ncnc76)O5)N(C)C)C[C@H](n5cnc6c(=O)[nH]c(N)nc65)O4)N(C)C)C[C@H](n4ccc(N)nc4=O)O3)N(C)C)C[C@@H](COP(=O)(N(C)C)N3C[C@@H](COP(=O)(N(C)C)N4C[C@@H](COP(=O)(N(C)C)N5CCN(C(=O)CCNC(=O)CCCCCNC(=O)[C@H](CCCNC(=N)N)NC(=O)[C@H](Cc6ccccc6)NC(=O)[C@H](CCCNC(=N)N)NC(=O)[C@H](CCCNC(=N)N)NC(=O)NC(=O)[C@H](Cc6ccccc6)NC(=O)[C@H](CCCNC(=N)N)NC(=O)[C@H](CCCNC(=N)N)NC(=O)NC(=O)[C@H](Cc6ccccc6)NC(=O)[C@H](CCCNC(=N)N)NC(=O)[C@H](CCCNC(=N)N)NC(=O)NC(=O)[C@H](Cc6ccccc6)NC(=O)[C@@H](N)CCCNC(=N)N)CC5)O[C@@H](n5ccc(N)nc5=O)C4)O[C@@H](n4cc(C)c(=O)[nH]c4=O)C3)O2)c(=O)[nH]c1=O (stereo partly specified)	2	200	2	inactive	0.625 (≈ 3.71 µg/mL)	Non-toxic	2	300	Active	1.5				
Cc1cn([C@H]2CN(P(=O)(OC[C@@H]3CN(P(=O)(OC[C@@H]4CN(P(=O)(OC[C@@H]5CN(P(=O)(OC[C@@H]6CN(P(=O)(OC[C@@H]7CN(P(=O)(OC[C@@H]8CN(P(=O)(OC[C@@H]9CN(P(=O)(OC[C@@H]%10CNC[C@H](n%11cnc%12c(=O)[nH]c(N)nc%12%11)O%10)N(C)C)C[C@H](n%10cc(C)c(=O)[nH]c%10=O)O9)N(C)C)C[C@H](n9cnc%10c(=O)[nH]c(N)nc%109)O8)N(C)C)C[C@H](n8cnc9c(N)ncnc98)O7)N(C)C)C[C@H](n7cc(C)c(=O)[nH]c7=O)O6)N(C)C)C[C@H](n6cnc7c(N)ncnc76)O5)N(C)C)C[C@H](n5cnc6c(=O)[nH]c(N)nc65)O4)N(C)C)C[C@H](n4ccc(N)nc4=O)O3)N(C)C)C[C@@H](COP(=O)(N(C)C)N3C[C@@H](COP(=O)(N(C)C)N4C[C@@H](COP(=O)(N(C)C)N5CCN(C(=O)CCNC(=O)CCCCCNC(=O)[C@H](CCCNC(=N)N)NC(=O)CCCCNC(=O)[C@H](CCCNC(=N)N)NC(=O)[C@H](CCCNC(=N)N)NC(=O)CCCCNC(=O)[C@H](CCCNC(=N)N)NC(=O)[C@H](CCCNC(=N)N)NC(=O)CCCCNC(=O)[C@H](CCCNC(=N)N)NC(=O)[C@H](CCCNC(=N)N)NC(=O)CCCCNC(=O)[C@@H](N)CCCNC(=N)N)CC5)O[C@@H](n5ccc(N)nc5=O)C4)O[C@@H](n4cc(C)c(=O)[nH]c4=O)C3)O2)c(=O)[nH]c1=O (stereo partly specified)					1.25 (≈ 7.02 µg/mL)		2.5				98	Active	Antagonist	2.5
